These results are taken from ChEMBL document CHEMBL1123580, “Synthesis and biological properties of side-chain-modified bleomycins” (1987).

For test [1], the system named is B16. As to the kind of experiment: Effect on the survival of mouse B16 melanoma cells was determined at a dose of 100 ug/mL in vitro. The test is classed as functional. As to conditions: read-out: Survival. Put shortly:
(§1)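 B16 mouse melanoma cells from log-phase cultures seeded at 5 × 10^4 cells/mL in Dulbecco's modified Eagle medium with 10% newborn calf serum; after 24 h, exposed to agent (10 or 100 µg/mL) for 21 h, washed twice, fresh medium. Cells trypsinized and counted 48 h after start of incubation; viability by Trypan blue exclusion. Survival = T/C × 100 versus untreated control; mean of three samples.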

In test [2] the test system is B16. Put plainly: Effect on the survival of mouse B16 melanoma cells was determined at a dose of 10 ug/mL in vitro. The test is classed as functional. The note with it: read-out: Survival. Put shortly: as §1

Consider `Cc1c(N)nc(C(CC(N)=O)NCC(N)C(N)=O)nc1C(=O)NC(C(=O)NC(C)C(O)C(C)C(=O)NC(C(=O)NCCc1nc(-c2nc(C(=O)NCCC[S+](C)CC(=O)NC3CC3)cs2)cs1)C(C)O)C(O[C@@H]1O[C@@H](CO)[C@@H](O)[C@@H](O)[C@@H]1O[C@H]1O[C@H](CO)[C@@H](O)[C@@H](OC(N)=O)[C@@H]1O)c1c[nH]cn1` (some centres not stated), for which the viability at 100 µg/mL in test [1] was found to be 28%. The viability at 10 µg/mL in test [2] was 38%.
Consider `Cc1c(N)nc(C(CC(N)=O)NCC(N)C(N)=O)nc1C(=O)NC(C(=O)NC(C)C(O)C(C)C(=O)NC(C(=O)NCCc1nc(-c2nc(C(=O)NCCC[S+](C)CC(=O)Nc3ccc([N+](=O)[O-])cc3)cs2)cs1)C(C)O)C(O[C@@H]1O[C@@H](CO)[C@@H](O)[C@@H](O)[C@@H]1O[C@H]1O[C@H](CO)[C@@H](O)[C@@H](OC(N)=O)[C@@H]1O)c1c[nH]cn1` (some centres not stated), for which the viability at 100 µg/mL in test [1] is 30%. Further, the viability at 10 µg/mL in test [2] came to 46%.
In the same order, the values of `Cc1c(N)nc(C(CC(N)=O)NCC(N)C(N)=O)nc1C(=O)NC(C(=O)NC(C)C(O)C(C)C(=O)NC(C(=O)NCCc1nc(-c2nc(C(=O)NCCC[S+](C)CC(=O)N3CCCC3)cs2)cs1)C(C)O)C(O[C@@H]1O[C@@H](CO)[C@@H](O)[C@@H](O)[C@@H]1O[C@H]1O[C@H](CO)[C@@H](O)[C@@H](OC(N)=O)[C@@H]1O)c1c[nH]cn1` (some centres not stated) are 29% and 35%.
Turning to `Cc1c(N)nc(C(CC(N)=O)NCC(N)C(N)=O)nc1C(=O)NC(C(=O)NC(C)C(O)C(C)C(=O)NC(C(=O)NCCc1nc(-c2nc(C(=O)NCCC[S+](C)CC(N)=O)cs2)cs1)C(C)O)C(O[C@@H]1O[C@H](CO)[C@H](O)[C@@H](O)[C@@H]1O[C@H]1O[C@@H](CO)[C@@H](O)[C@H](OC(N)=O)[C@H]1O)c1c[nH]cn1` (some centres not stated), in test [1], the viability at 100 µg/mL was determined as 21%. For the same compound, the viability at 10 µg/mL in test [2] turned out to be 38%.
Consider `Cc1c(N)nc(C(CC(N)=O)NCC(N)C(N)=O)nc1C(=O)NC(C(=O)NC(C)C(O)C(C)C(=O)NC(C(=O)NCCc1nc(-c2nc(C(=O)NCCC[S+](C)CC(=O)NC(C)C)cs2)cs1)C(C)O)C(O[C@@H]1O[C@H](CO)[C@@H](O)[C@@H](O)C1OC1O[C@@H](CO)C(O)[C@@H](OC(N)=O)[C@@H]1O)c1c[nH]cn1` (some centres not stated), for which the viability at 100 µg/mL in test [1] came out at 23%. For the same compound, the viability at 10 µg/mL in test [2] is 41%.
Turning to `Cc1c(N)nc(C(CC(N)=O)NCC(N)C(N)=O)nc1C(=O)NC(C(=O)NC(C)C(O)C(C)C(=O)NC(C(=O)NCCc1nc(-c2nc(C(=O)NCCC[S+](C)CC(=O)Nc3ccccc3)cs2)cs1)C(C)O)C(O[C@@H]1O[C@@H](CO)[C@@H](O)[C@@H](O)[C@@H]1O[C@H]1O[C@H](CO)[C@@H](O)[C@@H](OC(N)=O)[C@@H]1O)c1c[nH]cn1` (some centres not stated), the viability at 100 µg/mL in test [1] stood at 27%. For the same compound, in test [2], the viability at 10 µg/mL was 45%.
The corresponding values for `CCOC(=O)C[S+](C)CCCNC(=O)c1csc(-c2csc(CCNC(=O)C(NC(=O)C(C)C(O)C(C)NC(=O)C(NC(=O)c3nc(C(CC(N)=O)NCC(N)C(N)=O)nc(N)c3C)C(O[C@@H]3O[C@@H](CO)[C@@H](O)[C@@H](O)[C@@H]3O[C@H]3O[C@H](CO)[C@@H](O)[C@@H](OC(N)=O)[C@@H]3O)c3c[nH]cn3)C(C)O)n2)n1` (some centres not stated) are 27% and 43%.
In the same order, the values of `Cc1c(N)nc(C(CC(N)=O)NCC(N)C(N)=O)nc1C(=O)NC(C(=O)NC(C)C(O)C(C)C(=O)NC(C(=O)NCCc1nc(-c2nc(C(=O)NCCC[S+](C)CC(=O)Nc3ccc4ccccc4c3)cs2)cs1)C(C)O)C(O[C@@H]1O[C@@H](CO)[C@@H](O)[C@@H](O)[C@@H]1O[C@H]1O[C@H](CO)[C@@H](O)[C@@H](OC(N)=O)[C@@H]1O)c1c[nH]cn1` (some centres not stated) are 32% and 48%.
In the case of `Cc1c(N)nc(C(CC(N)=O)NCC(N)C(N)=O)nc1C(=O)NC(C(=O)NC(C)C(O)C(C)C(=O)NC(C(=O)NCCc1nc(-c2nc(C(=O)NCCC[S+](C)CC(=O)N3CCOCC3)cs2)cs1)C(C)O)C(O[C@@H]1O[C@@H](CO)[C@@H](O)[C@@H](O)[C@@H]1O[C@H]1O[C@H](CO)[C@@H](O)[C@@H](OC(N)=O)[C@@H]1O)c1c[nH]cn1` (some centres not stated), the viability at 100 µg/mL in test [1] was 28%. The viability at 10 µg/mL in test [2] amounted to 51%.
With `Cc1c(N)nc([C@H](CC(N)=O)NC[C@H](N)C(N)=O)nc1C(=O)N[C@H](C(=O)N[C@H](C)[C@@H](O)[C@H](C)C(=O)N[C@H](C(=O)NCCc1nc(-c2nc(C(=O)NCCC[S+](C)C)cs2)cs1)[C@@H](C)O)[C@@H](O[C@@H]1O[C@@H](CO)[C@@H](O)[C@H](O)[C@@H]1O[C@H]1O[C@H](CO)[C@@H](O)[C@H](OC(N)=O)[C@@H]1O)c1c[nH]cn1` [BLEOMYCIN A2], the viability at 100 µg/mL in test [1] stood at 28%. Also, the viability at 10 µg/mL in test [2] is 39%.
On to `COc1ccc(NC(=O)C[S+](C)CCCNC(=O)c2csc(-c3csc(CCNC(=O)C(NC(=O)C(C)C(O)C(C)NC(=O)C(NC(=O)c4nc(C(CC(N)=O)NCC(N)C(N)=O)nc(N)c4C)C(O[C@@H]4O[C@@H](CO)[C@@H](O)[C@@H](O)[C@@H]4O[C@H]4O[C@H](CO)[C@@H](O)[C@@H](OC(N)=O)[C@@H]4O)c4c[nH]cn4)C(C)O)n3)n2)cc1` (some centres not stated), for which the viability at 100 µg/mL in test [1] was determined as 28%. In addition, the viability at 10 µg/mL in test [2] worked out at 40%.
